Active and inactive are the calls of the source. The rule behind the calls is not given here.
Columns and labels:
[1] = Aqueous solubility of the compound; format: physicochemical; conditions: buffer
Plasmodium berghei [2] = experiment: Antimalarial activity against Plasmodium berghei KBG173 infected in mouse assessed as increase in mouse survival time at 5 mg/kg, iv BID administered on day 3, 4 and 5 post infection relative to azithromycin; format: functional
Procedure, shortened: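 Male mice (24−30 g) inoculated intraperitoneally with 5 × 10⁶ P. berghei KBG-173-infected erythrocytes; parasitemia 1.0–3.7% by day 3. IV dosing twice daily on days 3, 4 and 5 post-infection. Read-out is the survival time of the last animal alive. Mice blood-smear negative on day 31 counted as cured; mice losing ≥20% body weight sacrificed.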

[3] = Fraction unbound in CD1 mouse plasma at 5 mg/kg, iv; format: ADME, organism-based; parameters: dose 5 mg/kg, route intravenous
Procedure, shortened: (§1)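 Fraction unbound measured in mouse plasma by ultrafiltration at 1 μg/mL. Unbound clearance = blood clearance/fu, assuming blood/plasma ratio of 1. Blood clearance comes from male CD-1 mice dosed IV at 5 mg/kg, with tail-vein sampling up to 24 h and LC-MS/MS analysis.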

Liver microsomes [4] = experiment: Intrinsic clearance in human liver microsomes assessed per gram of liver at 1 uM after 60 mins at pH 7.4 by LC-MS/MS analysis; format: ADME, Microsome; conditions: pH 7.4, 1 h
Procedure, shortened: (§2)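 Liver microsomes (0.5 mg protein/mL) in 50 mM potassium phosphate pH 7.4 with 1.0 μM compound at 37 °C for 60 min. Reaction started with NADP/glucose-6-phosphate/MgCl₂/G6PDH cofactor mix; solvent 1% final. LC-MS/MS read-out. CLi from first-order elimination constant by nonlinear regression, corrected for incubation volume, assuming 52.5 mg microsomal protein/g liver.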

[5] = Volume of distribution at steady state in CD1 mouse at 5 mg/kg, iv; format: ADME, organism-based; parameters: dose 5 mg/kg, route intravenous; conditions: in vivo, read-out: Vdss
Procedure, shortened: (§3)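 Male CD-1 mice (N = 3 per route) dosed IV at 5 mg/kg or orally at 25 mg/kg while fasted, mostly in saline (2.5 mg/mL). Tail-vein blood taken up to 24 h, cardiac puncture at 30 h. Samples hemolyzed, protein-precipitated with acetonitrile plus internal standard, analysed by positive ESI LC-MS/MS.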

HepG2 = experiment: Cytotoxicity against human HepG2 cells after 24 hrs by MTS assay; format: cell-based; conditions: HepG2, 24 h
Procedure, shortened: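 HepG2 cells kept in RPMI 1640 with 10% FBS plus antibiotics at 37 °C, 5% CO₂. 50 000 cells per well exposed to 10 two-fold serial dilutions for 24 h. MTS reagent then added for 2 h more, absorbance read at 490 nm, IC50 derived.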

[6] = Clearance at steady state in CD1 mouse at 5 mg/kg, iv; format: ADME, organism-based; parameters: dose 5 mg/kg, route intravenous; conditions: in vivo, read-out: CLss; procedure, shortened: as §3
Plasmodium falciparum = experiment: Antimalarial activity against mefloquine-resistant Plasmodium falciparum TM91C235 assessed as [3H]hypoxanthine incorporation after 48 hrs; format: functional, organism-based
Procedure, shortened: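 Tritiated hypoxanthine incorporation assay (Desjardins method, Milhous modification) with 48 h drug exposure. Uses P. falciparum clone TM91C235 (Southeast Asian, mefloquine-resistant). Compounds 2-fold diluted over 11 concentrations. IC50 derived by nonlinear logistic dose-response fitting, averaged where multiple runs were done.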

[7] = (§4) Plasma protein binding in mouse at 1 ug/ml after 30 mins; format: ADME, cell-free; conditions: read-out: PPB (converted)
Procedure, shortened: (§5)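 Ultrafiltration on mouse plasma preincubated 15 min at 37 °C, compound spiked to 1 μg/mL final. Aliquots taken at 0 and 15 min, remainder spun through a 10 kDa filter for 30 min at 37 °C, 2850 g. Filtrate deproteinized and analysed by LC-MS/MS.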

[8] = Half life in CD1 mouse at 5 mg/kg, iv; format: ADME, organism-based; parameters: dose 5 mg/kg, route intravenous; conditions: CD1, mouse, in vivo; procedure, shortened: as §3
[9] = Oral bioavailability in CD1 mouse at 25 mg/kg; format: ADME, organism-based; conditions: in vivo; procedure, shortened: as §3
Mus musculus = experiment: Unbound clearance in CD1 mouse at 5 mg/kg, iv; format: ADME, organism-based; parameters: dose 5 mg/kg, route intravenous; conditions: in vivo; procedure, shortened: as §1
Plasmodium berghei [10] = experiment: Antimalarial activity against Plasmodium berghei KBG173 infected in mouse assessed as cured mouse at 5 mg/kg, iv BID administered on day 3, 4 and 5 post infection measured up to day 31; format: functional, organism-based; parameters: dose 5 mg/kg
Procedure, shortened: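 Male mice (24–30 g) inoculated intraperitoneally with 5 × 10⁶ P. berghei KBG-173-infected erythrocytes; parasitemia about 1.0–3.7% by day 3. Dosing twice daily on days 3–5 postinfection. Blood smears negative on day 31 counted as cured, scored as cured/total mice (5 per dose). Mice losing ≥20% body weight sacrificed.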

Liver = experiment: Intrinsic clearance in mouse liver microsomes assessed per gram of liver at 1 uM after 60 mins at pH 7.4 by LC-MS/MS analysis; format: ADME, Microsome; conditions: pH 7.4, 1 h; procedure, shortened: as §2
Plasma = experiment: as §4; format: ADME, cell-free; conditions: 0.5 h; procedure, shortened: as §5
Liver microsomes [11] = experiment: Intrinsic clearance in rat liver microsomes assessed per gram of liver at 1 uM after 60 mins at pH 7.4 by LC-MS/MS analysis; format: ADME, Microsome; conditions: pH 7.4, 1 h; procedure, shortened: as §2

| SMILES | solubility [1] | Survival (Plasmodium berghei [2]) [days] | fraction unbound [3] | CLint (Liver microsomes [4]) [mL/min/g] | Vd [5] [L/kg] | IC50 (HepG2) [nM] | clearance [6] [mL/min/kg] | IC50 (Plasmodium falciparum) [nM] | fraction unbound at 0.5 h, 1 ug/ml [7] | half-life [8] [h] | bioavailability [9] [%] | CL free (Mus musculus) [mL/min/kg] | Activity (Plasmodium berghei [10]) | CLint (Liver) [mL/min/g] | PPB (Plasma) [%] | CLint (Liver microsomes [11]) [mL/min/g] |
| --- | --- | --- | --- | --- | --- | --- | --- | --- | --- | --- | --- | --- | --- | --- | --- | --- |
| CC(=O)O.CC[C@H]1OC(=O)[C@H](C)[C@@H](O[C@H]2C[C@@](C)(OC)[C@@H](O)[C@H](C)O2)[C@H](C)[C@@H](O[C@@H]2O[C@H](C)C[C@H](N(C)C)[C@H]2O)[C@](C)(O)C[C@@H](C)CN(CCCNC(=O)CCc2ccccc2)[C@H](C)[C@@H](O)[C@]1(C)O | >= 10 mg kg-1 | – | – | – | – | – | – | – | – | – | – | – | – | – | – | – |
| CC[C@H]1OC(=O)[C@H](C)[C@@H](O[C@H]2C[C@@](C)(OC)[C@@H](O)[C@H](C)O2)[C@H](C)[C@@H](O[C@@H]2O[C@H](C)C[C@H](N(C)C)[C@H]2O)[C@](C)(O)C[C@@H](C)CN(CCC(=O)N[C@H](C)c2cccc3ccccc23)[C@H](C)[C@@H](O)[C@]1(C)O | – | -9 | 0.13 | 1.8 | 7.8 | > 30000 | 10.5 | 95 | 0.13 | 16.5 | 23.6 | 81 | – | – | – | – |
| CC[C@H]1OC(=O)[C@H](C)[C@@H](O[C@H]2C[C@@](C)(OC)[C@@H](O)[C@H](C)O2)[C@H](C)[C@@H](O[C@@H]2O[C@H](C)C[C@H](N(C)C)[C@H]2O)[C@](C)(O)C[C@@H](C)CN(CCCNCc2ccnc3ccccc23)[C@H](C)[C@@H](O)[C@]1(C)O [listing 1 of 2 here] | – | – | – | – | – | – | – | – | – | – | – | – | inactive | – | – | – |
| CC[C@H]1OC(=O)[C@H](C)[C@@H](O[C@H]2C[C@@](C)(OC)[C@@H](O)[C@H](C)O2)[C@H](C)[C@@H](O[C@@H]2O[C@H](C)C[C@H](N(C)C)[C@H]2O)[C@](C)(O)C[C@@H](C)CN(CCCNc2ccnc3ccccc23)[C@H](C)[C@@H](O)[C@]1(C)O | – | 3 | 0.39 | < 0.6 | 4.9 | > 50000 | 7.7 | 25 | – | 14.4 | 1.7 | 20 | – | < 0.6 | 43 | < 0.6 |
| CC(=O)O.CC[C@H]1OC(=O)[C@H](C)[C@@H](O[C@H]2C[C@@](C)(OC)[C@@H](O)[C@H](C)O2)[C@H](C)[C@@H](O[C@@H]2O[C@H](C)C[C@H](N(C)C)[C@H]2O)[C@](C)(O)C[C@@H](C)CN(CCC(=O)N[C@H](C)c2cccc3ccccc23)[C@H](C)[C@@H](O)[C@]1(C)O | >= 10 mg kg-1 | – | – | – | – | – | – | – | – | – | – | – | – | – | – | – |
| CC(=O)O.CC[C@H]1OC(=O)[C@H](C)[C@@H](O[C@H]2C[C@@](C)(OC)[C@@H](O)[C@H](C)O2)[C@H](C)[C@@H](O[C@@H]2O[C@H](C)C[C@H](N(C)C)[C@H]2O)[C@](C)(O)C[C@@H](C)CN(CCCNc2ccnc3cc(Cl)ccc23)[C@H](C)[C@@H](O)[C@]1(C)O | >= 10 mg kg-1 | – | – | – | – | – | – | – | – | – | – | – | – | – | – | – |
| CC[C@H]1OC(=O)[C@H](C)[C@@H](O[C@H]2C[C@@](C)(OC)[C@@H](O)[C@H](C)O2)[C@H](C)[C@@H](O[C@@H]2O[C@H](C)C[C@H](N(C)C)[C@H]2O)[C@](C)(O)C[C@@H](C)CN(CCCNc2ccnc3cc(Cl)ccc23)[C@H](C)[C@@H](O)[C@]1(C)O | – | 9 | 0.42 | < 0.6 | 2.9 | 30000 | 4 | 22 | – | 17.8 | 20.4 | 9.5 | – | < 0.6 | 43 | < 0.6 |
| CC[C@H]1OC(=O)[C@H](C)[C@@H](O[C@H]2C[C@@](C)(OC)[C@@H](O)[C@H](C)O2)[C@H](C)[C@@H](O[C@@H]2O[C@H](C)C[C@H](N(C)C)[C@H]2O)[C@](C)(O)C[C@@H](C)CN(CCCNC(=O)CCc2ccccc2)[C@H](C)[C@@H](O)[C@]1(C)O [listing 1 of 2 here] | – | -12 | 0.43 | < 0.6 | 5 | > 50000 | 23.3 | 70 | – | 6.9 | 12.7 | 54 | – | < 0.6 | 43 | < 0.6 |
| CC(=O)O.CC[C@H]1OC(=O)[C@H](C)[C@@H](O[C@H]2C[C@@](C)(OC)[C@@H](O)[C@H](C)O2)[C@H](C)[C@@H](O[C@@H]2O[C@H](C)C[C@H](N(C)C)[C@H]2O)[C@](C)(O)C[C@@H](C)CN(CCCNCc2ccnc3ccccc23)[C@H](C)[C@@H](O)[C@]1(C)O | >= 10 mg kg-1 | – | – | – | – | – | – | – | – | – | – | – | – | – | – | – |
| CC[C@H]1OC(=O)[C@H](C)[C@@H](O[C@H]2C[C@@](C)(OC)[C@@H](O)[C@H](C)O2)[C@H](C)[C@@H](O[C@@H]2O[C@H](C)C[C@H](N(C)C)[C@H]2O)[C@](C)(O)C[C@@H](C)CN(CCCNC(=O)CCc2ccccc2)[C@H](C)[C@@H](O)[C@]1(C)O [listing 2 of 2 here] | – | – | – | – | – | – | – | – | – | – | – | – | inactive | – | – | – |
| CC(=O)O.CC[C@H]1OC(=O)[C@H](C)[C@@H](O[C@H]2C[C@@](C)(OC)[C@@H](O)[C@H](C)O2)[C@H](C)[C@@H](O[C@@H]2O[C@H](C)C[C@H](N(C)C)[C@H]2O)[C@](C)(O)C[C@@H](C)CN(CCCNc2ccnc3ccccc23)[C@H](C)[C@@H](O)[C@]1(C)O | >= 10 mg kg-1 | – | – | – | – | – | – | – | – | – | – | – | – | – | – | – |
| CC[C@H]1OC(=O)[C@H](C)[C@@H](O[C@H]2C[C@@](C)(OC)[C@@H](O)[C@H](C)O2)[C@H](C)[C@@H](O[C@@H]2O[C@H](C)C[C@H](N(C)C)[C@H]2O)[C@](C)(O)C[C@@H](C)CN(CCCNCc2ccnc3ccccc23)[C@H](C)[C@@H](O)[C@]1(C)O [listing 2 of 2 here] | – | 3 | 0.57 | < 0.6 | 4.9 | > 50000 | 10.2 | 165 | 0.57 | 8.7 | 19.5 | 18 | – | < 0.6 | – | < 0.6 |
